Bioassay records from PubChem.
APP 5'UTR act: activates APP 5'UTR luciferase reporter; activation, % at 2 µM; SH-SY5Y APP 5'UTR luciferase reporter, luminescence; zero percent = DMSO vehicle wells; 190,000 tested, 1% active; AID 1276;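 active = activation above a set limit, based on mean plus 3 SD of controls, cut at about 140% in these data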
FLuc act counter: affects firefly luciferase, flagging false hits in luciferase stimulation screens | activation factor at 10 µM | 200,000 tested, under 10 active | ATPlite luciferase biochemical, luminescence, 10 min; 0 = ATP-free wells, 1 = DMSO control | P08659;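 active = luciferase activation factor, scaled between plate controls, of at least 2 with compound at 10 µM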
Target sequence (P08659 whole entry, looked up): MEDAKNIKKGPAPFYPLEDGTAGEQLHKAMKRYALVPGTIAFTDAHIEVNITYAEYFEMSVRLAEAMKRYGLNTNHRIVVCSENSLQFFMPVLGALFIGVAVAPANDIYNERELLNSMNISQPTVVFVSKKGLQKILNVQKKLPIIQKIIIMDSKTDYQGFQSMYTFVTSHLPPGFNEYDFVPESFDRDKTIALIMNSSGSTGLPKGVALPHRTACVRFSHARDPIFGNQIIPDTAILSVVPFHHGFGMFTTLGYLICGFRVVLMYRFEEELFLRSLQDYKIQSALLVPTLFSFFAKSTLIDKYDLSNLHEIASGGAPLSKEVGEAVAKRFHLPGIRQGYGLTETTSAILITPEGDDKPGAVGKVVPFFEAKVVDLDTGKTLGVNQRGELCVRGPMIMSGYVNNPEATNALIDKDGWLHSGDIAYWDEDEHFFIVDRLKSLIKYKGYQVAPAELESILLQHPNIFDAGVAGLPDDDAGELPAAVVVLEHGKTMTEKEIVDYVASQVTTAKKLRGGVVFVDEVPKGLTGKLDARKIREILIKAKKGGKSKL
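Assay system: Luciferase/luciferin reagent mix; Medium: PBS as buffer for the ATP substrate; Dosing: test compounds dosed from 2 mM stocks in 100% DMSO; Times: 10 min, room temperature; Signal: luminescence from luciferase reaction; Read-out: luciferase activation; Controls: No-ATP low control, compound-free enzyme-plus-ATP high control.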
NF-kB expr up: NF-kB expression increase, human neuronal cells; NF-kB reporter expression; stronger effect = higher value; fold change at 12.5 µM; 190,000 tested, 1.6% active; in the data active = fold change above about 3.3
FLuc inhib CS: Photinus pyralis luciferase inhibition counter-screen | P08659 | ATPLite firefly luciferase biochemical luminescence, 10 min | inhibition, % at 10 µM | 200,000 tested, 1.5% active | AID 1006;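 active = inhibition above about 50% when tested at 10 µM, limit read from the data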
STAT1 activator: activators of IFN-gamma induced STAT1 signaling; NIH 3T3 STAT1-luciferase reporter, luminescence; 100% = IFN-gamma alone, no compound; AID 932; activation (% of control), % at 5.5 µM; 200,000 tested, 2.6% active;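 active = activation above the screen-wide mean activation plus 3 SD, cut at about 130% in these data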;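 note: raw ratio to IFN-gamma control signal so 100% means no change and 0% no light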
Starred values were filed as active, the others as inactive; nt = no result shown. A selection: hits, their analogues and other compounds. The true share with any hit is near 4.1%.

SMILES	APP 5'UTR act	FLuc act counter	NF-kB expr up	FLuc inhib CS	STAT1 activator
O=c1c(Cl)c(Nc2cccc(Cl)c2)cnn1-c1nc2ccccc2s1	115.6	0.6	1.94	39.5	149.8*
Cc1ccc(C2(C)NC(=O)N(CC(=O)Nc3ccc4c(c3)OCO4)C2=O)cc1 (stereo not drawn)	-6.4	1	0.81	-3.4	87.4
Cn1nnnc1SCc1cccc2ccccc12	31.8	1	0.96	-1.2	108.2
O=C1c2ccccc2C(=O)N1Cc1cc(-c2ccccc2)no1	8.4	1	1.39	-2.5	99.6
CCC(=O)Nc1ccc(-c2nc3ccccc3c(=O)o2)cc1	-14.6	0.3	nt	74.3*	63.4
NNC(=O)c1sc(-c2ccc(Cl)cc2)cc1N	6.7	1	1.13	0.8	134.5*
Cc1ccc(NC(=S)NC(NC(=O)N(C)C)C(Cl)(Cl)Cl)cc1 (stereo not drawn)	-1.4	1.1	0.91	-8.6	100.8
Cc1ccc2c(c1)nnn2C1CCN(S(=O)(=O)c2ccc(C(=O)N(C)C)cc2)CC1	-7.9	1	0.87	-1.4	93.1
COc1ccc(-c2cc(COc3ccccc3)on2)cc1	24.6	0.9	2.21	5.7	140.1*
CC1(C)C2(C#N)C(N)=NC3(OCCO3)C12C#N (stereo not drawn)	-12.2	1	0.97	-4.4	109.2
CC(=O)Nc1ccc2c(c1)OCCO2	1.9	1.1	1.1	-6.4	102.3
O=C(Nc1cccnc1)c1ccc(-c2ccccc2)cc1	109.9	0.5	3.95*	51.2*	111.9
O=C(CCCN1CCOCC1)c1ccc2c(c1)OCCO2	100.7	0.9	1.45	5.2	142.1*
CC(NCc1ccccc1Cl)C(=O)Nc1ccc(C#N)cc1 (stereo not drawn)	6.3	1.1	0.96	-7.4	91.9
Cc1ccc2nc(SCC(=O)N3CCCC3)[nH]c2c1	115.2	0.9	3.2	5.3	143.9*
Cc1ccccc1OCCCn1c(=O)sc2ccccc21	70.0	0.8	2.25	17.0	130.6*
Cc1cc(N2CCC(C)CC2)nc2cccc(O)c12	39.0	1	4.51*	3.0	102.2
Cn1c(=NC(=O)C2CCCCC2)sc2cc([N+](=O)[O-])ccc21	12.6	1	0.91	-4.8	103.0
CCCOc1ccc(-c2nnc(-c3ccncc3)o2)cc1	124.0	0.9	3.7*	7.3	126.0
CC(C)C(=O)Nc1cccc(-c2csc(-c3ccccc3)n2)c1	37.0	1	1.23	-0.1	117.4
C/C(=N\NC(=O)c1ccn[nH]1)c1cn(C)nc1C	55.1	0.5	1.84	54.1*	129.1*
Cc1cc(N)n(-c2nc3ccccc3s2)n1	113.2	0.2	4.53*	75.1*	121.7
CC1=NN(C(N)=S)C(=O)C1N=Nc1c(C)cc(C)cc1C (stereo not drawn)	-24.7	1	1.77	-4.2	107.2
COC(=O)c1cc(-c2ccc(OC)c(OC)c2)n[nH]1	-12.7	1	0.81	-2.7	98.9
CN(C)c1ccc(NC(=O)c2cccc(C(=O)Nc3ccc(N(C)C)cc3)n2)cc1	46.3	0.4	0.42	55.6*	118.7
SMILES	APP 5'UTR act	FLuc act counter	NF-kB expr up	FLuc inhib CS	STAT1 activator
COc1ccc(-c2cc(C(=O)OC(C)C(=O)Nc3c(C)n(C)n(-c4ccccc4)c3=O)c3ccccc3n2)cc1 (stereo not drawn)	4.8	0.9	0.71	10.2	111.4
Cc1ccc(-n2nnc(-c3cnc4ccccc4c3)n2)cc1	194.0*	0.5	4.5*	53.5*	106.0
CCN(CC)c1ccc(/C=N/N2CCOCC2)cc1	47.6	0.5	3.19	51.5*	139.1*
O=C1N=C(N2CCOCC2)S/C1=C1\C(=O)N(Cc2ccccc2)c2ccccc21	380.0*	0.8	1.36	21.2	101.5
COc1cc(SC)ccc1C(=O)Nc1ccc2c(c1)OCCO2	155.0*	0.2	4.61*	82.6*	130.5*
Cn1ccnc1SCc1cn2ccccc2n1	241.5*	1	1.66	2.2	143.6*
O=C1C2C3CCCC3=C3CCCC3C2C(=O)N1c1cccc(Cl)c1 (stereo not drawn)	7.9	1.1	1.12	-10.6	100.0
c1cc(-c2nnc(-c3ccncc3)o2)ccn1	16.9	1	1.16	-4.1	102.7
Fc1ccc2c(c1)[C@H]1OCC[C@H]1[C@@H](c1ccco1)N2	-1.2	1.1	1.47	-5.2	103.4
